Here are results for seven molecules from ChEMBL document CHEMBL5036376, “C20-nor-Abietane and Three Abietane Diterpenoids from Plectranthus mutabilis Leaves as P-Glycoprotein Modulators” (ACS Med Chem Lett, 2022).

Where only a bound is given, the exact number is not on record here.

By IC50 is commonly meant the point on the concentration scale where inhibition reaches its midpoint.

Data set [1] in a line: Selectivity index, ratio of IC50 for cytotoxicity against human MRC-5 cells to of IC50 for anticancer activity against human NCI-H460 cells. It counts as toxicity, cell-based. The conditions noted are these: for selectivity ratio: MRC-5 cells versus NCI-H460 cells, read-out: Ratio IC50. The method in brief:
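Selectivity index is the MRC-5 IC50 divided by the NCI-H460 IC50. Both come from MTT viability assays over 2–50 μM (compounds) or 2–50 μg/mL (extract).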

Data set [2] relates to MRC5. Put plainly: Cytotoxicity against human MRC-5 cells assessed as reduction in cell viability measured after 72 hrs by MTT assay. In kind it is cell-based. The conditions noted are these: MRC5, 72 h. The method in brief:
(§1)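 MTT read-out of metabolic activity (viability) in sensitive NSCLC NCI-H460, its P-gp-overexpressing MDR subline NCI-H460/R and normal embryonic lung fibroblasts MRC-5. Isolated diterpenes were tested at 2, 5, 10, 20 and 50 μM and acetone extract at 2, 5, 10, 20 and 50 μg/mL. IC50 was reported in μM for compounds and μg/mL for extract.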
A general note: Formazan colour is commonly taken as a measure of viable cells.

In data set [3] the test system is NCI-H460. Put plainly: Anticancer activity against human multi-drug resistant NCI-H460/R cells assessed as reduction in cell viability measured after 72 hrs by MTT assay. Conditions: NCI-H460, 72 h; call rule not given here. It counts as functional, cell-based. The method in brief: as §1
For data set [4], the system named is NCI-H460. Put plainly: Anticancer activity against human NCI-H460 cells assessed as reduction in cell viability measured after 72 hrs by MTT assay. In kind it is functional, cell-based. Conditions: NCI-H460, 72 h. The method in brief: as §1
Data set [5] addresses T1, ATP-dependent translocase ABCB1 (Homo sapiens, UniProt P08183). Put plainly: Stimulation of P-gp in human multi-drug resistant NCI-H460/R cells assessed as decrease in Rho123 accumulation by measuring mean fluorescence intensity at 5 uM incubated for 30 mins in presence of rhodamine 123 by flow cytometry. The conditions noted are these: nci-h460, 0.5 h. In short, it runs like this:
(§2)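 NCI-H460/R (P-gp-overexpressing NSCLC) cells exposed to the test agent together with Rho123 for 30 min; mean fluorescence intensity (MFI) read. Untreated NCI-H460/R serve as MDR control and parental NCI-H460 as sensitive control. FAR = MFI treated/MFI MDR control; SI = MFI treated × 100/MFI sensitive control; mean ± SE. Tariquidar is the P-gp inhibition positive control.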
(Flow cytometry measures light scatter and fluorescence of single cells or particles in a stream.)

Data set [6] has as its target T1, ATP-dependent translocase ABCB1. Put plainly: Stimulation of P-gp in human multi drug resistant NCI-H460/R cells assessed as decrease in Rho123 accumulation by measuring mean fluorescence intensity at 10 uM incubated for 30 mins in presence of rhodamine 123by flow cytometry. Conditions: nci-h460, 0.5 h. In short, it runs like this: as §2
The target is the same in data set [7]. Put plainly: Stimulation of P-gp in human multidrug resistant NCI-H460/R cells assessed as fluorescence activity ratio at 5 uM for 30 mins by Rho123 accumulation assay relative to control. The conditions noted are these: nci-h460, 0.5 h.
Data set [8] has the same target. Put plainly: Stimulation of P-gp in human multidrug resistant NCI-H460/R cells assessed as fluorescence activity ratio at 10 uM for 30 mins by Rho123 accumulation assay relative to control. The conditions noted are these: nci-h460, 0.5 h.
Data set [9] in a line: Selectivity index, ratio of mean fluorescence intensity for stimulation of P-gp in human multidrug resistant NCI-H460/R cells to mean fluorescence intensity for stimulation of P-gp in human NCI-H460 cells assessed as decrease in Rho123 accumulation at 5 uM for 30 mins. It counts as functional. Conditions: 0.5 h.
Data set [10] can be described thus: Selectivity index, ratio of mean fluorescence intensity for stimulation of P-gp in human multidrug resistant NCI-H460/R cells to mean fluorescence intensity for stimulation of P-gp in human NCI-H460 cells assessed as decrease in Rho123 accumulation at 10 uM for 30 mins. It counts as functional. Conditions: 0.5 h.
Data set [11] deals with T1, ATP-dependent translocase ABCB1. Put plainly: Stimulation of P-gp in human multidrug resistant NCI-H460/R cells assessed as decrease in Rho123 accumulation by measuring mean fluorescence intensity at 5 uM incubated for 72 hrs followed by rhodamine 123 measured after 30 mins by flow cytometry. The conditions noted are these: nci-h460, 72.5 h. The method in brief:
(§3)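 NCI-H460/R cells treated with the test agent for 72 h, then loaded with Rho123 for 30 min; intracellular mean fluorescence intensity (MFI) measured. References are untreated NCI-H460/R (MDR control) and parental NCI-H460 (sensitive control). FAR = MFI treated/MFI MDR control; SI = MFI treated × 100/MFI sensitive control; mean ± SE. Tariquidar is the P-gp inhibitor comparator.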

Data set [12] has the same target. Put plainly: Stimulation of P-gp in human multidrug resistant NCI-H460/R cells assessed as decrease in Rho123 accumulation by measuring mean fluorescence intensity at 10 uM incubated for 72 hrs followed by rhodamine 123 measured after 30 mins by flow cytometry. The conditions noted are these: nci-h460, 72.5 h. In short, it runs like this:
as §3

The target is the same in data set [13]. Put plainly: Stimulation of P-gp in human multidrug resistant NCI-H460/R cells assessed as fluorescence activity ratio at 5 uM for 72 mins by Rho123 accumulation assay relative to control. The conditions noted are these: nci-h460, 1.2 h.
The target is the same in data set [14]. Put plainly: Stimulation of P-gp in human multidrug resistant NCI-H460/R cells assessed as fluorescence activity ratio at 10 uM for 72 mins by Rho123 accumulation assay relative to control. Conditions: nci-h460, 1.2 h.
The nature of data set [15]: Selectivity index, ratio of mean fluorescence intensity for stimulation of P-gp in human multidrug resistant NCI-H460/R cells to mean fluorescence intensity for stimulation of P-gp in human NCI-H460 cells assessed as decrease in Rho123 accumulation at 5 uM for 72 mins. In kind it is functional. The conditions noted are these: 1.2 h.
A short description of data set [16]: Selectivity index, ratio of mean fluorescence intensity for stimulation of P-gp in human multidrug resistant NCI-H460/R cells to mean fluorescence intensity for stimulation of P-gp in human NCI-H460 cells assessed as decrease in Rho123 accumulation at 10 uM for 72 mins. In kind it is functional. The conditions noted are these: 1.2 h.
The target in data set [17] is T1, ATP-dependent translocase ABCB1. Put plainly: Stimulation of P-gp in human multi-drug resistant NCI-H460/R cells assessed as decrease in Rho123 accumulation by measuring mean fluorescence intensity at 50 uM incubated for 30 mins in presence of rhodamine 123 by flow cytometry. The conditions noted are these: nci-h460, 0.5 h. In short, it runs like this: as §2
The target is the same in data set [18]. Put plainly: Stimulation of P-gp in human multidrug resistant NCI-H460/R cells assessed as fluorescence activity ratio at 50 uM for 30 mins by Rho123 accumulation assay relative to control. Conditions: nci-h460, 0.5 h. The method in brief: (§4)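 Rho123 and test agent given together to NCI-H460/R cells for 30 min, then mean fluorescence intensity (MFI) read. FAR = MFI of treated MDR cells / MFI of untreated MDR cells. SI = (MFI of treated MDR cells × 100) / MFI of untreated sensitive NCI-H460 cells. Tariquidar was the P-gp inhibition control. Mean ± SE.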

A short description of data set [19]: Selectivity index, ratio of mean fluorescence intensity for stimulation of P-gp in human multidrug resistant NCI-H460/R cells to mean fluorescence intensity for stimulation of P-gp in human NCI-H460 cells assessed as decrease in Rho123 accumulation at 50 uM for 30 mins. It counts as functional. The conditions noted are these: 0.5 h. In short, it runs like this: as §4

Data set [20] has as its target T1, ATP-dependent translocase ABCB1. Put plainly: Stimulation of P-gp in human multidrug resistant NCI-H460/R cells assessed as decrease in Rho123 accumulation by measuring mean fluorescence intensity at 0.05 uM incubated for 72 hour followed by rhodamine 123 measured after 30 mins by flow cytometry. Conditions: nci-h460, 72 h. In short, it runs like this:
as §3

Data set [21] has the same target. Put plainly: Stimulation of P-gp in human multidrug resistant NCI-H460/R cells assessed as fluorescence activity ratio at 0.05 uM […] by Rho123 accumulation assay relative to control. Conditions: nci-h460, 1.2 h.
Data set [22] can be described thus: Selectivity index, ratio of mean fluorescence intensity for stimulation of P-gp in human multidrug resistant NCI-H460/R cells to mean fluorescence intensity for stimulation of P-gp in human NCI-H460 cells assessed as decrease in Rho123 accumulation at 0.05 uM for […]. It counts as functional.

T1 sequence (P08183 whole entry): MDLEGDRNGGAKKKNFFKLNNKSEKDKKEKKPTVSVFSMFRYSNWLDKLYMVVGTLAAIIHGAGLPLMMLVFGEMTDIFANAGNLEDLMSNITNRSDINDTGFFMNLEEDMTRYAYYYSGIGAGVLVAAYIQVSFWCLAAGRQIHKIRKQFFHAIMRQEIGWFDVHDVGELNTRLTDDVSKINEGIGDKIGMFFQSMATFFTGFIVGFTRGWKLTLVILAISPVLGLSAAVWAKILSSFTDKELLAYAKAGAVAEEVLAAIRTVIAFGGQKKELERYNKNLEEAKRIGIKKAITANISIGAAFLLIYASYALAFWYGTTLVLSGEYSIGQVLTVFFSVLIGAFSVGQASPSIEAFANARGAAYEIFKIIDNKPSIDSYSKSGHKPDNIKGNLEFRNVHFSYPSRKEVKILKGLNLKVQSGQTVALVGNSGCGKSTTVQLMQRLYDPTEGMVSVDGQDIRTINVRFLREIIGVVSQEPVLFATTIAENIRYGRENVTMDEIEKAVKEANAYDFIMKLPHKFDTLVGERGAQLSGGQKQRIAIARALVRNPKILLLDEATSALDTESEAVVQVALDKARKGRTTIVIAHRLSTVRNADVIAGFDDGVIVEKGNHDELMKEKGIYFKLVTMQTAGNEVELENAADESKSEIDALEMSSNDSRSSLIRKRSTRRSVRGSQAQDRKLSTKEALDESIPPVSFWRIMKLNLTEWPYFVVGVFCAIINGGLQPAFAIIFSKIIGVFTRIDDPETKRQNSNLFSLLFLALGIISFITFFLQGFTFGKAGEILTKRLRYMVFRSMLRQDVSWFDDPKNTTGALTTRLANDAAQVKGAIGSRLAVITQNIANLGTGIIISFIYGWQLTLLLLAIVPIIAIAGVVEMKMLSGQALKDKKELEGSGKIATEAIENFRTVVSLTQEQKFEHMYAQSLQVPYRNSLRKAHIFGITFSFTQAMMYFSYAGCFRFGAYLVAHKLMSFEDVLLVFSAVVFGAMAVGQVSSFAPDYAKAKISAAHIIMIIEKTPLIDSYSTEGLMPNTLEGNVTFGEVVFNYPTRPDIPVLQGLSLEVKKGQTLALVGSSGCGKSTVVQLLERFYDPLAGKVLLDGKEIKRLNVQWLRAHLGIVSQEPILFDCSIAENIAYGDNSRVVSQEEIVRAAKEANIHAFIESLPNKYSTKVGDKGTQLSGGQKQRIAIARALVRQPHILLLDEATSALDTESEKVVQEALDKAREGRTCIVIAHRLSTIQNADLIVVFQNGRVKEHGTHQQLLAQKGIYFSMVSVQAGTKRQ

As to `CC(C)c1c(O)c(O)c2c(c1O)C(=O)C(O)=C1C(C)(C)CCC[C@@]12C`, in data set [1], the selectivity ratio was 2.5. The IC50 in data set [2] was 35.5 µM; in data set [3], 14.5 µM; in [4] it was 14.1 µM. Moreover, the Flu intensity came to 1258.8 in data set [5], 253 in data set [6], 173.5 in [11] and 109.7 in [12]. The Ratio in data set [7] was 2.45; in [8], 0.49; in data set [13], 0.21; in [14], 0.14. Moreover, the “Selectivity Index” value was 58.52 in [9], 11.76 in data set [10], 7 in data set [15] and 4.43 in data set [16].
Turning to `CC(C)C1=C(O)C(=O)C2=C(C(=O)C(O)=C3C(C)(C)CCC[C@]23C)C1=O`, the selectivity ratio in data set [1] came out at 2. Besides, the half-maximal inhibitory concentration (IC50) was 44.1 µM in data set [2], 20.4 µM in data set [3] and 23 µM in data set [4]. Besides, the Flu intensity in data set [5] amounted to 669.6; in [6] it was 991.3; in data set [11], 277.3; in data set [12], 242. The Ratio in data set [7] worked out at 1.3; in data set [8], 1.93; in data set [13], 0.34; in data set [14] it was 0.3. Besides, the “Selectivity Index” value in data set [9] was 31.13; in [10], 46.09; in [15], 11.18; in data set [16], 9.76.
For the molecule `CC(C)c1cc2c(c(O)c1O)[C@@]1(O)CCCC(C)(C)[C@@H]1C(=O)C2=O`, in data set [1], the “Ratio IC50” value is given as “Not Active”. Further, the IC50 in [2], in data set [3] and in data set [4] was more than 50 µM each time. Moreover, the Flu intensity was found to be 595.3 in [5], 573 in data set [6], 265.9 in data set [11] and 254.5 in [12]. In addition, the Ratio in data set [7] is 1.16; in data set [8], 1.12; in data set [13], 0.33; in data set [14] it was 0.31. The “Selectivity Index” value in data set [9] is recorded as 27.68; in [10] it was 26.64; in data set [15] it was 10.72; in data set [16], 10.26.
Consider `CC(C)C1=C(O)C(=O)[C@@]23O[C@@]2(C(=O)C(O)=C2C(C)(C)CCC[C@@]23C)C1=O`, for which the selectivity ratio in [1] is 2. Moreover, the results for the IC50 in data set [2], in [3] and in data set [4] were 40.2 µM, 17.3 µM and 20.2 µM, respectively. The Flu intensity in [5] is 711.6; in [6], 666.1; in data set [11], 289.7; in [12], 276.6. Also, the Ratio in [7] came out at 1.39; in [8], 1.3; in data set [13], 0.36; in data set [14] it was 0.34. The “Selectivity Index” value in data set [9] came out at 33.08; in [10], 30.97; in data set [15], 11.68; in [16], 11.16.
As for `COc1cccc2c1C(=O)c1c(O)c3c(c(O)c1C2=O)C[C@@](O)(C(=O)CO)C[C@@H]3O[C@H]1C[C@H](N)[C@H](O)[C@H](C)O1` [DOXORUBICIN], the IC50 in [3] stood at 1.62 µM.
Turning to `CC(=O)O[C@H]1C(=O)[C@@]2(C)[C@H]([C@H](OC(=O)c3ccccc3)[C@]3(O)C[C@H](OC(=O)[C@H](O)[C@@H](NC(=O)c4ccccc4)c4ccccc4)C(C)=C1C3(C)C)[C@]1(OC(C)=O)CO[C@@H]1C[C@@H]2O` [PACLITAXEL], the selectivity ratio in data set [1] stood at 872. For the same molecule, the half-maximal inhibitory concentration (IC50) in [2] came out at 0.523 µM; in [3] it was 0.117 µM; in [4], 0.0006 µM.
Regarding `COc1cc2c(cc1OC)CN(CCc1ccc(NC(=O)c3cc(OC)c(OC)cc3NC(=O)c3cnc4ccccc4c3)cc1)CC2` [TARIQUIDAR], the Flu intensity in [17] and in data set [20] was 3004 throughout. Moreover, the Ratio in [18] and in data set [21] was 3.7 throughout. Also, the “Selectivity Index” value in data set [19] and in data set [22] was 121.16 in each case.
